pIC50: −log10 of the molar value.
Columns and labels:
[1] = target: T1, Phenylalanine--tRNA ligase alpha subunit (Haemophilus influenzae (strain ATCC 51907 / DSM 11121 / KW20 / Rd), UniProt P43819); assay: Inhibitory concentration against Haemophilus influenzae Phenylalanyl-tRNA synthetase
In short: (§1)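 Recombinant bacterial FRS (S. aureus WCUH29 enzyme cloned and overexpressed in E. coli; S. pneumoniae and H. influenzae enzymes overexpressed and purified the same way). IC50 from the full aminoacylation reaction with SPA read-out. Phenylalanine was held at the Km of each enzyme.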

[2] = target: T2, Phenylalanine--tRNA ligase alpha subunit (Staphylococcus aureus, UniProt P68849); assay: Inhibitory concentration against Staphylococcus aureus Phenylalanyl-tRNA synthetase; in short: as §1
T2 sequence (P68849 whole entry): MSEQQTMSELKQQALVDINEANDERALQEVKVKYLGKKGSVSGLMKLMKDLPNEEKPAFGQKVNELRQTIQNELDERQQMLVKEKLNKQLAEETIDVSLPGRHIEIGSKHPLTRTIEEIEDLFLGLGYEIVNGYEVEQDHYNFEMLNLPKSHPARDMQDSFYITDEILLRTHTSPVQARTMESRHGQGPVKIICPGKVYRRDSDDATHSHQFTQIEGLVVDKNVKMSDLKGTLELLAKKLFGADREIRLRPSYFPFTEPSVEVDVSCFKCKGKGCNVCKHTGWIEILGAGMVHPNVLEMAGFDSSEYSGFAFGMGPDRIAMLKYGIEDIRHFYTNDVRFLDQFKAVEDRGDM

[3] = target: T3, Phenylalanine--tRNA ligase alpha subunit (Streptococcus pneumoniae serotype 4 (strain ATCC BAA-334 / TIGR4), UniProt Q97S36); assay: Inhibitory concentration against Streptococcus pneumoniae Phenylalanyl-tRNA synthetase; in short: as §1
T3 sequence (Q97S36 whole entry): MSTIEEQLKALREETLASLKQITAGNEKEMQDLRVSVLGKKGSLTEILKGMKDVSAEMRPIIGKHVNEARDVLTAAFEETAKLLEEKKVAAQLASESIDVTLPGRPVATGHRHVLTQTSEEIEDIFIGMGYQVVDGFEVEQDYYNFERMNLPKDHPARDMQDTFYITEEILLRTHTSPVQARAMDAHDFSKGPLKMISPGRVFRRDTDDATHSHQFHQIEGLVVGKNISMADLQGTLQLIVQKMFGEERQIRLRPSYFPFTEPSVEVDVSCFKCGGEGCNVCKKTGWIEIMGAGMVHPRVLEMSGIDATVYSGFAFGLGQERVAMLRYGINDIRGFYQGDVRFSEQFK

[4] = target: T4, Phenylalanine--tRNA ligase, mitochondrial (Rattus norvegicus, UniProt Q6AYQ3); assay: Inhibitory concentration against Phenylalanyl-tRNA synthetase from rat liver
T4 sequence (Q6AYQ3 whole entry): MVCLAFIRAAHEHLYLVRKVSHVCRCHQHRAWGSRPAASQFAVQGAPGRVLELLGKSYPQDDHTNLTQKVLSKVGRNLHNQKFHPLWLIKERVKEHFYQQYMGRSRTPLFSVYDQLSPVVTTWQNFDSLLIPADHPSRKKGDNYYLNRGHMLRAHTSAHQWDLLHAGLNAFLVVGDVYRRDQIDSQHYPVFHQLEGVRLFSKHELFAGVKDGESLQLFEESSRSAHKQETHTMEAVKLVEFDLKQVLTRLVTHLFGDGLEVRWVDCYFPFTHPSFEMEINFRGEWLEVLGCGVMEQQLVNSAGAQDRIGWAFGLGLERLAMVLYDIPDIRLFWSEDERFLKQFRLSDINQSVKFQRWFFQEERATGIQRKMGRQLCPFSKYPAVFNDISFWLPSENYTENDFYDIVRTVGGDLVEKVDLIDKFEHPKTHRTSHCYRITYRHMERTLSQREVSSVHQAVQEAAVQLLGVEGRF
In short: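 Mammalian FRS isolated from rat liver; IC50 determined to assess selectivity against the bacterial enzyme.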

[5] = target: T2, Phenylalanine--tRNA ligase alpha subunit; assay: Inhibitory concentration against […] Phenylalanyl-tRNA synthetase
In short: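 Recombinant S. aureus WCUH29 FRS, cloned and overexpressed in E. coli, then purified. IC50 measured in the full aminoacylation reaction with SPA readout. Phenylalanine set at the enzyme's Km.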

[6] = target: T1, Phenylalanine--tRNA ligase alpha subunit; assay: Inhibitory concentration against Haemophilus influenzae Phenylalanyl-tRNA synthetase; NI=no inhibition at 300 nM
In short: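 Recombinant FRS from the named species, overexpressed in E. coli and purified. IC50 measured in the full aminoacylation reaction with SPA readout. Phenylalanine set at the Km of each enzyme.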

T1 sequence (P43819 whole entry): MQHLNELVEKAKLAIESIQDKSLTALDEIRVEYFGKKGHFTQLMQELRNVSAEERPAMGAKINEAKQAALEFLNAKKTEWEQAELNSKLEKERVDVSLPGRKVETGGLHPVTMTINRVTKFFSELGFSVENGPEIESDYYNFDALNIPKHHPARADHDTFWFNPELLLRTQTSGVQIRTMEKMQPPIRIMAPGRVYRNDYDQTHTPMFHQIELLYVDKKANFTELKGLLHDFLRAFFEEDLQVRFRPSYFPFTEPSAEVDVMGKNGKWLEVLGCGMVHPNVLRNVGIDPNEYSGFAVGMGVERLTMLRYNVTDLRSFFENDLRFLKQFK

Row | Compound | pIC50 [2] | also measured
1 | OCCOc1ccccc1CNC[C@H](O)c1cc(Br)cs1 | < 6.00 | pIC50 [1]: < 6.00; pIC50 [3]: < 6.00
2 | NCCOc1ccccc1CNCC(O)c1cc(Br)cs1 (stereo not given) | 6.66 | –
3 | O=C(O)CCCOc1ccccc1CNCC(O)c1cc(Br)cs1 (stereo not given) | 7.37 | –
4 | COc1ccccc1CNCC(O)c1cccc(C(F)(F)F)c1 (stereo not given) | 6.80 | –
5 | OCCOc1ccccc1CNC[C@@H](O)c1cc(Br)cs1 | 8.43 | pIC50 [1]: 7.25; pIC50 [3]: 6.72
6 | OCc1cccc(C(O)CNCc2ccccc2OCc2ccccc2)c1 (stereo not given) | 6.24 | –
7 | OC(CNCc1ccccc1OCc1ccccc1)c1cc(Br)cs1 (stereo not given) | 8.00 | pIC50 [1]: 5.82; pIC50 [3]: 6.55
8 | OC(CNCc1ccccc1OCc1ccccc1)c1cccc(Cl)c1 (stereo not given) | 7.51 | –
9 | COc1cccc(C(O)CNCc2ccccc2OCc2ccccc2)c1 (stereo not given) | 7.08 | –
10 | OC(CNCc1ccccc1OCc1ccccc1)c1cc(C(F)(F)F)cc(C(F)(F)F)c1 (stereo not given) | < 5.00 | –
11 | OC(CNCc1ccccc1OCc1ccccc1)c1cccc(C(F)(F)F)c1 (stereo not given) | 7.30 | –
12 | Cc1ccccc1CNCC(O)c1cccc(C(F)(F)F)c1 (stereo not given) | 6.10 | –
13 | COc1ccccc1CNCC(O)c1cc(Br)cs1 (stereo not given) | 7.30 | –
14 | COc1ccccc1CNCC(O)c1cccc(Br)c1 (stereo not given) | 6.96 | –
15 | CN(CCO)C(=O)COc1ccccc1CNCC(O)c1cc(Br)cs1 (stereo not given) | 6.96 | –
16 | NC(=O)COc1ccccc1CNCC(O)c1cc(Br)cs1 (stereo not given) | 7.38 | –
17 | O=C(O)c1ccccc1CNCC(O)c1cccc(C(F)(F)F)c1 (stereo not given) | 5.60 | –
18 | CN(CCO)C(=O)CCOc1ccccc1CNCC(O)c1cc(Br)cs1 (stereo not given) | 7.60 | –
19 | OC(CNCc1ccccc1OC(F)F)c1cccc(C(F)(F)F)c1 (stereo not given) | 6.59 | –
20 | CNC(=O)CNC(=O)CCCOc1ccccc1CNCC(O)c1cc(Br)cs1 (stereo not given) | 7.52 | –
21 | OC(CNCc1ccccc1OCc1cccnc1)c1cc(Br)cs1 (stereo not given) | 7.74 | –
22 | COc1ccccc1CNCC(O)c1cccc(OC(F)(F)F)c1 (stereo not given) | 6.72 | –
23 | OC(CNCc1ccccc1OCc1nc2ccccc2[nH]1)c1cc(Br)cs1 (stereo not given) | 7.59 | pIC50 [1]: 6.82; pIC50 [3]: 6.60
24 | CNC(=O)CNC(=O)CCOc1ccccc1CNCC(O)c1cc(Br)cs1 (stereo not given) | 7.44 | –
25 | C=CCOc1ccccc1CNCC(O)c1cc(Br)cs1 (stereo not given) | 7.74 | –

Row | Compound | pIC50 [2] | also measured
26 | OCCOc1ccccc1CNCC(O)c1cc(Br)cs1 (stereo not given) | 8.10 | –
27 | COCOc1ccccc1CNCC(O)c1cc(Br)cs1 (stereo not given) | 7.46 | –
28 | OC(CNCc1ccccc1OCc1ccccn1)c1cc(Br)cs1 (stereo not given) | 7.37 | –
29 | OC(CNCc1ccccc1OCc1ccncc1)c1cc(Br)cs1 (stereo not given) | 7.80 | pIC50 [4]: 4.05
30 | COc1ccccc1CNCC(O)c1cccc(OCc2ccccc2)c1 (stereo not given) | < 5.00 | –
31 | O=C1c2ccccc2C(=O)N1CCOc1ccccc1CNCC(O)c1cc(Br)cs1 (stereo not given) | 6.60 | –
32 | OC(CNCc1ccccc1Oc1ccccc1)c1cc(Br)cs1 (stereo not given) | 6.92 | –
33 | COc1ccccc1CNCC(O)c1cccc(C)c1 (stereo not given) | 6.96 | –
34 | CCNC(=O)COc1ccccc1CNCC(O)c1cc(Br)cs1 (stereo not given) | 7.49 | –
35 | COc1ccccc1CNCC(O)c1ccc(C(F)(F)F)cc1 (stereo not given) | < 5.00 | –
36 | Oc1ccccc1CNCC(O)c1cccc(C(F)(F)F)c1 (stereo not given) | 7.00 | –
37 | CS(=O)(=O)c1ccc(COc2ccccc2CNCC(O)c2cc(Br)cs2)cc1 (stereo not given) | 7.59 | –
38 | CN(CCO)C(=O)CCCOc1ccccc1CNCC(O)c1cc(Br)cs1 (stereo not given) | 7.59 | –
39 | OC(CNCc1ccccc1OCCN1CCOCC1)c1cc(Br)cs1 (stereo not given) | 7.74 | –
40 | NCCCCOc1ccccc1CNCC(O)c1cc(Br)cs1 (stereo not given) | 7.66 | –
41 | O=C(O)CCOc1ccccc1CNCC(O)c1cc(Br)cs1 (stereo not given) | 7.24 | –
42 | COc1ccccc1CNCC(O)c1ccccc1C(F)(F)F (stereo not given) | < 5.00 | –
43 | N#CCOc1ccccc1CNCC(O)c1cc(Br)cs1 (stereo not given) | 7.31 | –
44 | OC(CNCc1ccccc1)c1cccc(C(F)(F)F)c1 (stereo not given) | 6.80 | pIC50 [5]: 6.80; IC50 [6]: No inhibition
45 | C=CCOc1ccccc1CNCC(O)c1cccc(C(F)(F)F)c1 (stereo not given) | 7.24 | –
46 | O=C1c2ccccc2C(=O)N1CCCCOc1ccccc1CNCC(O)c1cc(Br)cs1 (stereo not given) | 7.16 | –
47 | OC(CNCc1ccccc1OCc1ccccc1)c1cccc(I)c1 (stereo not given) | 7.49 | –
48 | CNC(=O)CNC(=O)COc1ccccc1CNCC(O)c1cc(Br)cs1 (stereo not given) | 6.92 | –
49 | COc1ccccc1CNCC(O)c1cc(C(F)(F)F)ccc1C(F)(F)F (stereo not given) | < 5.00 | –

Reference: ChEMBL document CHEMBL1144382, “Discovery and optimisation of potent, selective, ethanolamine inhibitors of bacterial phenylalanyl tRNA synthetase” (Bioorg Med Chem Lett, 2005)
